One assay relates to K562. Kind of assay: Antiproliferative activity against human K562 cells after 48 hrs by MTT assay. The format is functional, cell-based. As to conditions: K562, 48 h. In outline:
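MTT assay on K562 cells (RPMI-1640, 10% FBS) plated at 5 × 10^4 cells/ml for 2 h, then exposed to 10–100,000 nM compound for 48 h. MTT (5 mg/mL stock) added for 4 h before absorbance read. Viability normalized to DMSO controls (100%); IC50 from nonlinear regression, three independent assays.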

In another assay the test system is HepG2. Nature of the assay: Antiproliferative activity against human HepG2 cells after 48 hrs by MTT assay. The assay is classed as functional, cell-based. As to conditions: HepG2, 48 h.

Turning to `COc1ccc(-c2ccc3c(c2)C(=O)C(=O)N3CCOc2ccccc2)cc1`, the IC50 in the assay with K562 was 400 nM; in the assay on HepG2, 700 nM.

Take `COc1ccc(CN2C(=O)C(=O)c3cc(-c4ccc(C#N)cc4)ccc32)cc1`: the IC50 in the assay with K562 is 260 nM; in the assay on HepG2, 890 nM.

On to `COc1ccc(-c2ccc3c(c2)C(=O)C(=O)N3Cc2cccc(Cl)c2)cc1`, for which the IC50 turned out to be 200 nM in the assay with K562 and 320 nM in the assay with HepG2.

Turning to `COc1ccc(-c2ccc3c(c2)C(=O)C(=O)N3Cc2ccc(Cl)c(Cl)c2)cc1`, the IC50 in the assay on K562 is 430 nM; with HepG2, 990 nM.

As to `COc1ccc(CN2C(=O)C(=O)c3cc(-c4ccc(OC(F)(F)F)cc4)ccc32)cc1`, the IC50 in the assay on K562 turned out to be 60 nM; in the assay with HepG2, 410 nM.

Consider `COc1ccc(CN2C(=O)C(O)c3cc(-c4ccc(OC)cc4)ccc32)cc1` (stereo not drawn), for which the 50% inhibitory concentration (IC50) was 140 nM in the assay on K562 and 700 nM with HepG2.

Consider `COc1ccc(CN2C(=O)C(=O)c3cc(-c4cc(OC)cc(OC)c4)ccc32)cc1`, for which the values for the IC50 in the assay with K562 and with HepG2 were 510 nM and 1200 nM, respectively.

For the molecule `COc1ccc(-c2ccc3c(c2)C(=O)C(=O)N3Cc2ccc(C(F)(F)F)cc2)cc1`, the IC50 with K562 is 270 nM; with HepG2 it was 380 nM.

Take `COc1ccc(-c2ccc3c(c2)C(=O)C(=O)N3Cc2ccc3ccccc3c2)cc1`: in the assay with HepG2, the IC50 was 380 nM.

Consider `COc1ccc(-c2ccc3c(c2)C(=O)C(=O)N3Cc2ccccc2)cc1`, for which the figures for the half-maximal inhibitory concentration (IC50) with K562 and in the assay on HepG2 were 570 nM and 1360 nM, respectively.

On to `O=C1Nc2ccc(-c3ccc(C(F)(F)F)cc3)cc2C1=O`, for which the IC50 in the assay with K562 is more than 10000 nM; with HepG2 it was 5430 nM.

Consider `O=C1Nc2ccc(Br)cc2C1=O`, for which the IC50 in the assay on K562 and with HepG2 was more than 10000 nM each time.

Take `COc1ccc(CN2C(=O)/C(=C\c3ccccc3)c3cc(-c4ccc(OC)cc4)ccc32)cc1`: the IC50 with K562 and in the assay on HepG2 was more than 10000 nM each time.

Turning to `COc1ccc(CN2C(=O)C(=O)c3cc(-c4ccc(C(C)(C)C)cc4)ccc32)cc1`, the IC50 with K562 turned out to be 2250 nM; with HepG2, 4580 nM.

On to `COc1ccc2c(c1)C(=O)C(=O)N2` [5-METHOXYISATIN], for which the IC50 in the assay on K562 and with HepG2 was more than 10000 nM throughout.

On to `O=C1Nc2ccc(Cl)cc2C1=O`, for which the IC50 with K562 and with HepG2 was more than 10000 nM in each case.

For `COc1ccc(-c2ccc3c(c2)C(=O)C(=O)N3Cc2ccc(Br)cc2)cc1`, the IC50 was 100 nM with K562 and 700 nM in the assay on HepG2.

Turning to `Cc1ccc2c(c1)C(=O)C(=O)N2`, the IC50 in the assay with K562 and in the assay with HepG2 was more than 10000 nM throughout.

As to `COc1ccc(CN2C(=O)C(=O)c3cc(-c4ccc5ccccc5c4)ccc32)cc1`, the results for the IC50 in the assay with K562 and in the assay with HepG2 were 340 nM and more than 10000 nM, respectively.

With `COc1ccc(CN2C(=O)C(=O)c3cc(-c4ccccc4OC)ccc32)cc1`, the IC50 in the assay on K562 was 370 nM; with HepG2 it was more than 10000 nM.

Turning to `COc1ccc(CN2C(=O)C(=O)c3cc(-c4ccc(F)cc4)ccc32)cc1`, the results for the IC50 with K562 and in the assay on HepG2 were 240 nM and 3150 nM, respectively.

As for `COC(=O)/C=C1\C(=O)N(Cc2ccc(OC)cc2)c2ccc(-c3ccc(OC)cc3)cc21`, the results for the IC50 in the assay with K562 and with HepG2 were 1900 nM and 4730 nM, respectively.

Regarding `COc1ccc(CN2C(=O)C(=O)c3cc(-c4ccc(Cl)cc4)ccc32)cc1`, the IC50 in the assay with K562 was found to be 230 nM; with HepG2 it was 380 nM.

As for `C=CCN1C(=O)C(=O)c2cc(-c3ccc(OC)cc3)ccc21`, the IC50 is 390 nM with K562 and 7090 nM with HepG2.

On to `CCOC(=O)/C=C1\C(=O)N(Cc2ccc(OC)cc2)c2ccc(-c3ccc(OC)cc3)cc21`, for which the IC50 in the assay with K562 was found to be 1240 nM; in the assay with HepG2, 3390 nM.

In the case of `COc1ccc(CN2C(=O)C(=O)c3cc(-c4ccc(C)cc4)ccc32)cc1`, the IC50 is 400 nM with K562 and more than 10000 nM in the assay with HepG2.

Take `Cc1ccc(-c2ccc3c(c2)C(=O)C(=O)N3)cc1`: the IC50 in the assay with K562 was more than 10000 nM; with HepG2, 6000 nM.

On to `COc1ccc(-c2ccc3c(c2)C(=O)C(=O)N3c2ccc(OC)cc2)cc1`, for which the IC50 with K562 and in the assay with HepG2 was more than 10000 nM each time.

Consider `COc1ccc(CN2C(=O)C(=O)c3cc(-c4ccccc4)ccc32)cc1`, for which the IC50 with K562 was found to be 150 nM; with HepG2, 1080 nM.

As for `O=C1Nc2ccc(F)cc2C1=O` [5-FLUOROISATIN], the IC50 in the assay on K562 and in the assay on HepG2 was more than 10000 nM throughout.

For the molecule `COc1ccc(-c2ccc3c(c2)C(=O)C(=O)N3Cc2ccccc2OC)cc1`, the values for the IC50 in the assay with K562 and with HepG2 were 40 nM and 130 nM, respectively.

For the molecule `COc1ccc(-c2ccc3c(c2)C(=O)C(=O)N3Cc2ccc3c(c2)OCO3)cc1`, the IC50 turned out to be 30 nM in the assay with K562 and 440 nM in the assay with HepG2.

Regarding `COc1ccc(CN2C(=O)C(=O)c3cc(-c4cccc(OC)c4)ccc32)cc1`, the values for the IC50 in the assay with K562 and with HepG2 were 100 nM and 1890 nM, respectively.

For `O=C1Nc2ccccc2C1=O` [ISATIN], the IC50 in the assay on K562 and with HepG2 was more than 10000 nM in each case.

Consider `COc1ccc(CN2C(=O)C(F)(F)c3cc(-c4ccc(OC)cc4)ccc32)cc1`, for which the IC50 in the assay with K562 and in the assay on HepG2 was more than 10000 nM in each case.

As to `COc1ccc(-c2ccc3c(c2)C(=O)C(=O)N3)cc1`, the IC50 was 6920 nM in the assay with K562 and 960 nM with HepG2.

Take `COc1ccc(CN2C(=O)C(=O)c3cc(-c4ccc(O)cc4)ccc32)cc1`: the IC50 is 60 nM in the assay on K562 and more than 10000 nM in the assay on HepG2.

On to `COc1ccc(CN2C(=O)C(=O)c3cc(-c4ccc(OC)c(OC)c4)ccc32)cc1`, for which the IC50 is 260 nM in the assay with K562 and more than 10000 nM in the assay on HepG2.

In the case of `COc1ccc(-c2ccc3c(c2)C(=O)C(=O)N3Cc2ccc(OC)c(OC)c2)cc1`, the IC50 in the assay on K562 came out at 60 nM; in the assay on HepG2, 1350 nM.

Regarding `COc1ccc(CN2C(=O)/C(=N\O)c3cc(-c4ccc(OC)cc4)ccc32)cc1`, the IC50 in the assay with K562 and in the assay on HepG2 was more than 10000 nM throughout.

As to `COc1ccc(-c2ccc3c(c2)C(=O)C(=O)N3Cc2cccc(OC)c2)cc1`, the midpoint of inhibition in the assay on HepG2, the IC50, lay at 700 nM.

Consider `COc1ccc(-c2ccc3c(c2)C(=O)C(=O)N3Cc2ccccc2Cl)cc1`, for which the IC50 with K562 turned out to be 380 nM; in the assay on HepG2, 600 nM.

`COc1ccc(CN2C(=O)C(=O)c3ccc(-c4ccc(OC)cc4)cc32)cc1`: the figures for the IC50 in the assay with K562 and with HepG2 were 7460 nM and more than 10000 nM, respectively.

In the case of `COc1ccc(CN2C(=O)/C(=C\c3ccc(C(F)(F)F)cc3)c3cc(-c4ccc(OC)cc4)ccc32)cc1`, the IC50 in the assay on K562 is 1900 nM; in the assay with HepG2, more than 10000 nM.

Take `COc1ccc(CN2C(=O)C(=O)c3cc(-c4ccncc4)ccc32)cc1`: the IC50 in the assay with K562 was 40 nM; in the assay with HepG2, more than 10000 nM.

On to `COc1ccc(CN2C(=O)C(=O)c3cccc(-c4ccc(OC)cc4)c32)cc1`, for which the IC50 in the assay with K562 was 4430 nM; in the assay with HepG2, 8560 nM.

On to `COc1ccc(CN2C(=O)C(=O)c3cc(-c4ccc(OC(C)C)cc4)ccc32)cc1`, for which the results for the IC50 in the assay on K562 and in the assay with HepG2 were 310 nM and more than 10000 nM, respectively.

`COc1ccc(CN2C(=O)C(C)(O)c3cc(-c4ccc(OC)cc4)ccc32)cc1` (stereo not drawn): the IC50 in the assay on K562 and in the assay with HepG2 was more than 10000 nM in each case.

For `COc1ccc(-c2ccc3c(c2)C(=O)C(=O)N3Cc2ccc(C#N)cc2)cc1`, the results for the IC50 in the assay with K562 and in the assay on HepG2 were 380 nM and 1000 nM, respectively.

In the case of `COc1ccc(CN2C(=O)C(=O)c3cc(-c4ccc(F)c(Cl)c4)ccc32)cc1`, the IC50 in the assay on K562 is 380 nM; in the assay on HepG2, more than 10000 nM.

For `COc1ccc(CN2C(=O)Cc3cc(-c4ccc(OC)cc4)ccc32)cc1`, the IC50 in the assay on K562 and in the assay on HepG2 was more than 10000 nM each time.

`COc1ccc(-c2ccc3c(c2)C(=O)C(=O)N3Cc2ccc(F)cc2)cc1`: the IC50 came out at 560 nM in the assay on K562 and 1120 nM in the assay on HepG2.

`COc1ccc(-c2ccc3c(c2)C(=O)C(=O)N3Cc2ccc(Cl)cc2)cc1`: the IC50 was 350 nM in the assay with K562 and 250 nM in the assay with HepG2.

Regarding `COc1ccc(-c2ccc3c(c2)C(=O)C(=O)N3Cc2ccc(C)cc2)cc1`, the results for the IC50 with K562 and in the assay with HepG2 were 270 nM and 330 nM, respectively.

For `COc1ccc(CN2C(=O)C(=O)c3c(-c4ccc(OC)cc4)cccc32)cc1`, the IC50 in the assay on K562 and with HepG2 was more than 10000 nM each time.

Consider `COc1ccc(CN2C(=O)/C(=C\c3ccc(C(C)C)cc3)c3cc(-c4ccc(OC)cc4)ccc32)cc1`, for which the IC50 with K562 and in the assay on HepG2 was more than 10000 nM throughout.

Turning to `CC[C@@]1(O)C(=O)OCc2c1cc1n(c2=O)Cc2cc3ccccc3nc2-1` [CAMPTOTHECIN], the values for the IC50 with K562 and in the assay with HepG2 were 70 nM and 370 nM, respectively.

As to `COc1ccc(CN2C(=O)C(=O)c3cc(-c4ccsc4)ccc32)cc1`, the figures for the IC50 in the assay with K562 and in the assay on HepG2 were 80 nM and 3670 nM, respectively.

Take `O=C1Nc2ccc(-c3ccccc3)cc2C1=O`: the IC50 was more than 10000 nM in the assay on K562 and 5330 nM with HepG2.

Take `COc1ccc(CN2C(=O)C3(OCCO3)c3cc(-c4ccc(OC)cc4)ccc32)cc1`: the IC50 in the assay with K562 and with HepG2 was more than 10000 nM throughout.

With `COc1ccc(-c2ccc3c(c2)C(=O)C(=O)N3Cc2cc(C)cc(C)c2)cc1`, the IC50 turned out to be 140 nM in the assay on K562 and 410 nM in the assay on HepG2.

Regarding `CCN1C(=O)C(=O)c2cc(-c3ccc(OC)cc3)ccc21`, the IC50 worked out at 2200 nM in the assay on K562 and 4470 nM in the assay on HepG2.

As to `COc1ccc(-c2ccc3c(c2)C(=O)C(=O)N3C)cc1`, the IC50 with K562 is 4980 nM; with HepG2 it was 6670 nM.

Regarding `COc1ccc(CN2C(=O)C(=O)c3cc(-c4ccc(C(F)(F)F)cc4)ccc32)cc1`, the IC50 turned out to be 350 nM in the assay with K562 and 820 nM in the assay with HepG2.

As for `CCCCc1ccc2c(c1)C(=O)C(=O)N2`, the IC50 in the assay on K562 and in the assay with HepG2 was more than 10000 nM throughout.
